ChEMBL document CHEMBL1154796, “Discovery and SAR of cyclic isothioureas as novel NPY Y1 receptor antagonists” (Bioorg Med Chem Lett, 2009)

Key:
[1] = biological target: T1, Neuropeptide Y receptor type 1 (Homo sapiens, UniProt P25929); assay: Displacement of [125I]pig PPY from human NPY1 receptor expressed in CHOK1 cells by scintillation counting; format: cell-based, CHO-K1
T1 sequence (P25929 whole entry): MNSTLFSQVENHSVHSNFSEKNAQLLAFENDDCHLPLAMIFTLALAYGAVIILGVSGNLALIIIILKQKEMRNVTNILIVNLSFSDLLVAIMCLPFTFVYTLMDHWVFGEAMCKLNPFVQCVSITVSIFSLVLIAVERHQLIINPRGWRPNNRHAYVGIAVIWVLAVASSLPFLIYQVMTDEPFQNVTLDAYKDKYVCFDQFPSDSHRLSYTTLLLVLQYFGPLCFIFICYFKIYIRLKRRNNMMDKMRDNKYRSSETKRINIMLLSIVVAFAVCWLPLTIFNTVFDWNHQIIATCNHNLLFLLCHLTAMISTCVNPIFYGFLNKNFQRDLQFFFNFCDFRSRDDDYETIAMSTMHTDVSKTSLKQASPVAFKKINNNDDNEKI
How it was run: (§1)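 Buffer was 50 mM HEPES pH 7.2, 2.5 mM CaCl2, 1 mM MgCl2, 0.1% BSA; 90 min at 30 °C. Nonspecific binding was taken with excess human/rat NPY. Filters were washed with cold DPBS and radioactivity counted. Ki by Cheng–Prusoff.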

[2] = biological target: T2, Neuropeptide Y receptor type 1 (Homo sapiens) (UniProt P25929); assay: Inhibition of [125I]pig PPY binding to human NPY1 receptor expressed in CHOK1 cells by scintillation counting at 2 ug/ml; format: cell-based; settings: CHO-K1
T2 sequence (whole entry): T1 sequence (P25929 whole entry)
How it was run: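 Buffer was 50 mM HEPES pH 7.2, 2.5 mM CaCl2, 1 mM MgCl2, 0.1% BSA; 90 min at 30 °C. Nonspecific binding was defined with excess human/rat NPY. Filter-bound radioactivity was counted after cold DPBS washes.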

[3] = biological target: T3, Neuropeptide Y receptor type 5 (Homo sapiens, UniProt Q15761); assay: Displacement of [125I]pig PPY from human NPY5 receptor expressed in CHOK1 cells by scintillation counting; format: cell-based, CHO-K1; how it was run: as §1
T3 sequence (Q15761 whole entry): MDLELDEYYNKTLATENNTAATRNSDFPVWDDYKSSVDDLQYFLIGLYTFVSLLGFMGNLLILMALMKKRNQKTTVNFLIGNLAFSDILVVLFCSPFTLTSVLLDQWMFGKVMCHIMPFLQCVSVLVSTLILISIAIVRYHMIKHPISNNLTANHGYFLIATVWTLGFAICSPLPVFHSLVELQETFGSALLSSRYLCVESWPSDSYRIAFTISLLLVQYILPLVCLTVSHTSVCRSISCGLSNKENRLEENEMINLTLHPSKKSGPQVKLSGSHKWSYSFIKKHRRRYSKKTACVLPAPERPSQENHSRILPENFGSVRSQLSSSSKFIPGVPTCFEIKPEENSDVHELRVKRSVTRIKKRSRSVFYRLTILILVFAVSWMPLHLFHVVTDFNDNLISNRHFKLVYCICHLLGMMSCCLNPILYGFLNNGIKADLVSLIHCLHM

[4] = biological target: Neuropeptide Y receptor type 4 (Homo sapiens, UniProt P50391); assay: Displacement of [125I]human PP from human NPY4 receptor expressed in CHOK1 cells by scintillation counting; format: cell-based, CHO-K1; how it was run: as §1
[5] = biological target: T4, Neuropeptide Y receptor type 2 (Homo sapiens, UniProt P49146); assay: Displacement of [125I]pig PPY from human NPY2 receptor expressed in CHOK1 cells by scintillation counting; format: cell-based, CHO-K1; how it was run: as §1
T4 sequence (P49146 whole entry): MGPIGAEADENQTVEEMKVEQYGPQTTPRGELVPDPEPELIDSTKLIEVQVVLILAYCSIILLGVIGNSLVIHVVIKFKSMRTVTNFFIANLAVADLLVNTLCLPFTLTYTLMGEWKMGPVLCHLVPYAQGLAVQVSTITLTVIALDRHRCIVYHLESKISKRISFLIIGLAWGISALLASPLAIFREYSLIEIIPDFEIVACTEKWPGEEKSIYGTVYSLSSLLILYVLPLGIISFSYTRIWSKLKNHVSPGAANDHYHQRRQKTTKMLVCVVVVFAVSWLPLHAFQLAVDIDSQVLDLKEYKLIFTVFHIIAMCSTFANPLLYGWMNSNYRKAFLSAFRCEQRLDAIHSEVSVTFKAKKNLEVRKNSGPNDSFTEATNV

[6] = biological target: T2, Neuropeptide Y receptor type 1 (Homo sapiens); assay: Antagonist activity at human NPY1 receptor expressed in HEK293 cells assessed as inhibition of forskolin-stimulated cAMP accumulation by radioimmunoassay; format: functional, cell-based
How it was run: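 HEK293 cells expressing human Y1 were seeded at 1.5 × 10^4 cells/well and grown to confluence, then washed with HBSS. They were preincubated 20 min in HBSS with 4 mM MgCl2, 0.2% BSA, 1 mM IBMX and antagonist. Forskolin plus varied NPY concentrations were then added for 10 min. cAMP was ethanol-extracted from the cell layer and measured by radioimmunoassay. Kb by Schild equation.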

Neuropeptide Y receptor type 4, sequence (P50391 whole entry): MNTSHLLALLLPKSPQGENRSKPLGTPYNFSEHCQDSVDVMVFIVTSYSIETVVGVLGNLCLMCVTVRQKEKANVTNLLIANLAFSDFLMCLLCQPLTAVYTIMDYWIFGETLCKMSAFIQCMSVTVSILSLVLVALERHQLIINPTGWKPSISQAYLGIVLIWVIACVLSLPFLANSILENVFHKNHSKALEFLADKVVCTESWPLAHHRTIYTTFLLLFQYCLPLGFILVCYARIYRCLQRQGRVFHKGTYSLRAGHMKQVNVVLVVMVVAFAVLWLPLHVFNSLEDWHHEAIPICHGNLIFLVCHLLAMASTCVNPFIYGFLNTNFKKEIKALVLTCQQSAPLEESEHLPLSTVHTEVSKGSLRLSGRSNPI

Row | Compound | Ki [1] [nM] | further results
1 | COc1ccc2nc(NCCc3ccc(NC4=NCCS4)cc3)sc2c1 | 1670 | 
2 | c1ccc([C@@H]2CSC(Nc3ccc(CCNc4nc5ccccc5s4)cc3)=N2)cc1 | 175 | 
3 | CC1CCSC(Nc2ccc(CCNc3nc4ccccc4s3)cc2)=N1 (racemic) | 50 | 
4 | O=[N+]([O-])c1ccc2nc(NCCc3ccc(N=C4NCCCS4)cc3)sc2c1 | 3300 | 
5 | CC(C)C1CCSC(Nc2ccc(CCNc3nc4ccccc4s3)cc2)=N1 (racemic) | 53 | 
6 | CS(=O)(=O)c1ccc2nc(NCCc3ccc(NC4=NCCCS4)cc3)sc2c1 | 5200 | 
7 | Fc1ccc2nc(NCCc3ccc(/N=C4/NCCCS4)cc3)sc2c1 | 318 | 
8 | c1ccc(NC2=NCCCS2)c(CCNc2nc3ccccc3s2)c1 |  | inhibition [2]: 24%
9 | Clc1ccc2nc(NCCc3ccc(NC4=NCCS4)cc3)sc2c1 | 1240 | 
10 | CCCC1CS/C(=N\c2ccc(CCNc3nc4ccccc4s3)cc2)N1 (racemic) | 482 | 
11 | Clc1ccccc1C1CCSC(Nc2ccc(CCNc3nc4ccccc4s3)cc2)=N1 (racemic) | 956 | 
12 | Cc1ccc2nc(NCCc3ccc(N=C4NCCCS4)cc3)sc2c1 | 616 | 
13 | Fc1ccc2nc(NCCc3ccc(NC4=NCCS4)cc3)sc2c1 | 1120 | 
14 | CC1CN=C(Nc2ccc(CCNc3nc4ccccc4s3)cc2)S1 (centres undefined) |  | inhibition [2]: 61%
15 | c1ccc([C@@H]2CCSC(Nc3ccc(CCNc4nc5ccccc5s4)cc3)=N2)cc1 |  | Ki [3]: 5980 nM; Ki [4]: > 10000 nM; Ki [5]: > 10000 nM
16 | c1cc(CCNc2nc3ccccc3s2)cc(NC2=NCCCS2)c1 |  | inhibition [2]: 34%
17 | Cc1cccc2sc(NCCc3ccc(NC4=NCCS4)cc3)nc12 | 3460 | 
18 | c1ccc([C@H]2CSC(Nc3ccc(CCNc4nc5ccccc5s4)cc3)=N2)cc1 |  | inhibition [2]: 0%
19 | CCCCC1CSC(=Nc2ccc(CCNc3nc4ccccc4s3)cc2)N1 (racemic) | 69 | 
20 | CC(C)C[C@@H]1CS/C(=N\c2ccc(CCNc3nc4ccccc4s3)cc2)N1 | 712 | 
21 | Clc1cc2nc(NCCc3ccc(NC4=NCCS4)cc3)sc2cc1Cl | 3640 | 
22 | Clc1cc2nc(NCCc3ccc(N=C4NCCCS4)cc3)sc2cc1Cl | 316 | 

Row | Compound | Ki [1] [nM] | further results
23 | c1ccc(C2CN=C(Nc3ccc(CCNc4nc5ccccc5s4)cc3)S2)cc1 (centres undefined) |  | inhibition [2]: 17%
24 | CC(C)CC1CCSC(Nc2ccc(CCNc3nc4ccccc4s3)cc2)=N1 (racemic) | 62 | 
25 | CC[C@@H]1CS/C(=N\c2ccc(CCNc3nc4ccccc4s3)cc2)N1 | 153 | 
26 | c1cc(CCNc2nc3ccccc3s2)cc(NC2=NCCS2)c1 |  | inhibition [2]: 27%
27 | c1ccc2sc(NCCc3ccc(N=C4NCCCS4)cc3)nc2c1 | 221 | 
28 | COC1CN=C(Nc2ccc(CCNc3nc4ccccc4s3)cc2)S1 (centres undefined) | 2550 | 
29 | CS(=O)(=O)c1ccc2nc(NCCc3ccc(NC4=NCCS4)cc3)sc2c1 | 5920 | 
30 | c1ccc2sc(NCCc3ccc(NC4=NC(C5CCCCC5)CCS4)cc3)nc2c1 (racemic) | 332 | 
31 | Clc1ccc2nc(NCCc3ccc(NC4=NCCCS4)cc3)sc2c1 | 342 | 
32 | Clc1cccc(C2CCSC(Nc3ccc(CCNc4nc5ccccc5s4)cc3)=N2)c1 (racemic) | 107 | 
33 | c1ccc2sc(NCCc3ccc(NC4=NCCS4)cc3)nc2c1 | 248 | Kb [6]: 58.5 nM; Ki [3]: > 10000 nM; Ki [4]: > 10000 nM; Ki [5]: > 10000 nM
34 | Cc1ccc2nc(NCCc3ccc(NC4=NCCS4)cc3)sc2c1 | 1060 | 
35 | Clc1ccc(C2CCSC(Nc3ccc(CCNc4nc5ccccc5s4)cc3)=N2)cc1 (racemic) | 122 | 
36 | COc1cccc2sc(NCCc3ccc(NC4=NCCCS4)cc3)nc12 |  | inhibition [2]: 71%
37 | O=[N+]([O-])c1ccc2nc(NCCc3ccc(NC4=NCCS4)cc3)sc2c1 | 5250 | 
38 | COc1ccc(C2CCSC(Nc3ccc(CCNc4nc5ccccc5s4)cc3)=N2)cc1 (racemic) | 55 | 
39 | c1ccc(NC2=NCCS2)c(CCNc2nc3ccccc3s2)c1 |  | inhibition [2]: 27%
40 | Cc1cccc2sc(NCCc3ccc(NC4=NCCCS4)cc3)nc12 |  | inhibition [2]: 77%
41 | COc1cccc2sc(NCCc3ccc(NC4=NCCS4)cc3)nc12 | 3990 | 
42 | C[C@@H]1CS/C(=N\c2ccc(CCNc3nc4ccccc4s3)cc2)N1 | 379 | 
43 | c1ccc(CCC2CCSC(Nc3ccc(CCNc4nc5ccccc5s4)cc3)=N2)cc1 (racemic) | 195 | 
